# Results: the RNAGym collection of RNA variant scans (doi:10.1126/science.aae0568)
# Variants at the floor of the assay were thinned out.
# B1: tRNA (parent)
# chain: GUUCCGUUGGCGUAAUGGUAACGCGUCUCCCUCCUAAGGAGAAGACUGCGGGUUCGAGUCCCGUACGGAACG
# Variants of: B1
# Test: yeast fitness relative to wild type (ratio to wild type); higher = fitter; tRNA-Arg(CCU), competitive growth, 37 C, YPD
# How it was run: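 Amplicons of the tRNA-Arg(CCU) gene were sequenced, 100-nucleotide paired-end, from the start population and from each end population of a pooled yeast competition. The competition, in six parallel replicates, lasted 24 hours in YPD at 37°C. Fitness relative to wild type was calculated from changes in genotype frequencies. Genotypes had to have ≥ 100 starting reads, and estimates < 0.5 were set to 0.5.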
row,Variant,yeast fitness
1,C22U U53G,≤ 0.5
2,G6A C24U U26G C34A C46G G56A C66U,≤ 0.5
3,C22A A57G,0.916
4,U47G C49A G63A G68A,≤ 0.5
5,G12U U54C,0.59
6,A21C C29A G52A C55G A57C A69C,≤ 0.5
7,G17C C29A A36G A43U,≤ 0.5
8,C4G U13A C29U A40C,≤ 0.5
9,G6C U7A G39C C55U A70G,≤ 0.5
10,C5A U8C A21G,0.53
11,U32C C34U U53A C66U,≤ 0.5
12,C11U G52A,0.827
13,U3G U35G A40C G48A C60U U64G A65U A69C,≤ 0.5
14,C4U A15C G51C A57G,≤ 0.5
15,G12C G23C G50A C55A,≤ 0.5
16,U3C A14C A21G C22U A37U C49A C60G,≤ 0.5
17,U32C C60G,0.552
18,A37C A43C C66A,≤ 0.5
19,C5U C22G C24G C31U C55A,≤ 0.5
20,A14G C24G C31U C55A C61A,≤ 0.5
21,C34U A70C,0.73
22,G23A C49U,0.735
23,U8G G17A C24G G58C,≤ 0.5
24,A57C C61U A65U,0.563

row,Variant,yeast fitness
1,G9C A21U C27U G44A C66U,0.602
2,C34A G52C G63C,0.681
3,A20U U28C,0.934
4,U3C C27G C33A C66G G67C,≤ 0.5
5,A21C C30G U54C C55G A70G,≤ 0.5
6,G12A U59C,0.993
7,U16A C22U,0.773
8,C29A A36U G50C C55G C61G,≤ 0.5
9,C11G U28A G39A,≤ 0.5
10,G10C C30G C60A,≤ 0.5
11,C5U A37G G56C A65C,≤ 0.5
12,C5U G38C A65U,≤ 0.5
13,C4U G38C A65G,0.621
14,A20U A37U,0.811
15,A15C G25C C29U U35C A43U A70U,≤ 0.5
16,G52A C62U,0.765
17,G41A U47C,0.931
18,G25A C27U,0.901
19,C4G A15U C33A G52C,0.707
20,C49G G56C,0.641
21,C5G C61U U64G,0.87
22,A21U C33G A42G G44A,0.541
23,G12A G51C,0.662
24,C29U A40U U53A C60A A65G,≤ 0.5

row,Variant,yeast fitness
1,C27A C29G,0.702
2,C4U C55U,0.694
3,G41A A43G C66A,≤ 0.5
4,G12C C22A,1
5,C27G U54A,0.544
6,U2G A70G,1.07
7,C4A G38C G68A A69C,≤ 0.5
8,C30G U47C,0.701
9,A14U G48A A70U,0.661
10,G25A C60A A69G,≤ 0.5
11,U2A G48C G50A,0.732
12,C4U C22U C27U G58C,≤ 0.5
13,C5G U16A C29U A40U,0.523
14,U3C G23A U28G,≤ 0.5
15,C27U C46U G48A G68A,0.635
16,C4G U7G A36C A37C A57C C66U,≤ 0.5
17,A21G C49A U54C A65G,≤ 0.5
18,C5U C24U G38C G44C,≤ 0.5
19,C31G A37C A70C,≤ 0.5
20,A36G C49U A69C,0.836
21,C24G C46U A69U,0.595
22,C31U G58A A65C,0.65
23,U35A G52A,0.532
24,C5G C30G G67A A70U,≤ 0.5

row,Variant,yeast fitness
1,A36U C46G A69U,0.538
2,U8G A20G U47G A57G,0.654
3,U19C U32A A37C C55G,≤ 0.5
4,G10A A15C G25A U47C C66U,0.558
5,U8A C34U U35A C46U A70U,≤ 0.5
6,A20C A21C A45G,≤ 0.5
7,U7A G17A C24U C34A A40G C61U A69U,≤ 0.5
8,U2G A57C G68U,≤ 0.5
9,C11G C46G A57U,0.624
10,C30U U32A A57U,0.692
11,C11U G18C C33G G44A C46G C66U,0.606
12,C5G C11G C27G G48A,0.524
13,C24U A36C A45C C55U A70U,≤ 0.5
14,C5U U7A A65C,0.64
15,G23C U28G G41A A42U U59A,≤ 0.5
16,C11A G23A U32C U47C,≤ 0.5
17,C27U U35A,0.771
18,C4A C22G C27U,0.522
19,U7A U16C G23A C24U U35A C60A A69C,≤ 0.5
20,C22A C29G C33U A70C,≤ 0.5
21,C46U A57C U64C,≤ 0.5
22,A20U C33A G41C,≤ 0.5
23,A14C A40C U64C,0.622
24,G17C A57G,0.68

row,Variant,yeast fitness
1,G6C U53C,0.865
2,A21U C29G G63A,0.618
3,U2A A21G C29U A40U,0.57
4,U2C C29A A57C,≤ 0.5
5,C4A G18A C27U U28G C33G A36G,≤ 0.5
6,A21U A43U C49G,≤ 0.5
7,C5A U13C C29U C55U G56A,≤ 0.5
8,G39A C60U C62A,0.505
9,G10C C24U C29A A45U C46G U47A G50A U64G,0.575
10,C29G A45G G52C A57U,≤ 0.5
11,G38A C61A A65U,≤ 0.5
12,U26A U28C C30G,≤ 0.5
13,C24A C31G,0.625
14,A21C C34U C49U,≤ 0.5
15,C4A A15C U28C C34G,≤ 0.5
16,G9A C11G C55G G63C G67C,0.578
17,C22G A37U A43U,0.502
18,C4U U16C U32A G58A C60U,≤ 0.5
19,C5G C22G G39C A57U,0.723
20,U32A C33U A42U C60A,0.595
21,U7G C60U G63C,0.585
22,G6A C11G G17U G38A A43U U54A,≤ 0.5
23,C34G U35A A57U,≤ 0.5
24,A36G C60G A70G,≤ 0.5

row,Variant,yeast fitness
1,U13C U59C C66U G67U,0.576
2,C11A C33U C62U A69C,≤ 0.5
3,C29A A37U A43C,0.733
4,A36C C46U,0.577
5,A42C G52C A69C,0.607
6,U3A G25C,1.03
7,U3G C11G C34U C55U,≤ 0.5
8,U3C G12A C33G A42C A65G,≤ 0.5
9,A45C G58A C62U A69C,0.59
10,G23A C29G U32C A45U C60G C61U A69G,≤ 0.5
11,G9C C30U A69U,≤ 0.5
12,G10C A14C A21U C31U,0.773
13,G9C U16C G51C,≤ 0.5
14,U32A A69C,0.882
15,C24A C31G C60U,≤ 0.5
16,U2C G10C C24A C31U A36C A43C C55A,0.546
17,C5U A14C C61U,0.562
18,C29A U47C,0.713
19,U8C G18C A21C C61U C66U,≤ 0.5
20,G48A C62U,1.01
21,A14G C24G G50A C55G,≤ 0.5
22,G12C U13A G38A,0.576
23,G6A A15G U54G C55U,≤ 0.5
24,U13A A45U,1

row,Variant,yeast fitness
1,C5U C29A A42G C61G,≤ 0.5
2,U2A C4U U8G C55G,0.513
3,A15C C30U C33G,≤ 0.5
4,U2G A21G A40G,≤ 0.5
5,C5G C30U C31G C46U,≤ 0.5
6,A37U U53G C55G C62A,0.744
7,U19C U32G C33G,≤ 0.5
8,A57C A69C,0.608
9,C27G U47C G50A A57G C60G,0.636
10,U13C A14G A45G,≤ 0.5
11,A15C A69G,0.877
12,C24A C55A A65G,≤ 0.5
13,C4G A14C C24G U53C C62G,≤ 0.5
14,G48C C62U G68C,0.557
15,C22U C55G,0.578
16,U2A C61U A70G,0.571
17,C22U U64C C66U,0.7
18,C27G C33G A57C,≤ 0.5
19,A36C A43U,0.575
20,C5A A65G,0.978
21,C30G C33U C49U,0.556
22,A20U C30A G52A A65U,≤ 0.5
23,C46U C49G G68A,0.64
